Article PMC13570607 (European journal of medicinal chemistry, 2025)

Assays:
[1] = Hepatic microsomal stability; type: in vitro ADME; settings: mouse liver microsomes 1 mg/mL; 1 μM compound; NADPH
Outline: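 Incubation buffer was 100 mM potassium phosphate, pH 7.4. The reaction was started with NADPH (1 mM final). Aliquots taken at 0, 5, 10, 20, 40 and 60 min were quenched in acetonitrile (5x v:v), filtered and analysed by LC-MS/MS. Data were log-transformed to give half-life and intrinsic clearance.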

[2] = Parallel Artificial Membrane Permeability Assay; type: in vitro ADME; settings: 5 μM; 37 °C; 5 h
Outline: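 Passive permeability was measured on a pre-coated PAMPA plate. The donor (bottom) side held 0.02% BSA in PBS with compound added from DMSO solution. The receiver (top) side held 0.4% BSA in PBS. After 5 h at 37 °C, receiver samples were quantified by LC/MS/MS.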

Equilibrium solubility = type: physicochemical; settings: PBS pH 7.4; 24 h
Outline: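 About 1-2 mg of dry compound was added to 1 mL PBS pH 7.4 in a test tube. The mixture was inverted for 24 h, then filtered, and the filtrate was quantified by LC/MS/MS.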

Kinetic solubility = type: physicochemical; settings: PBS pH 7.4; room temp 24 h
Outline: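 A 10 mM DMSO stock was diluted 1 μL into 99 μL PBS pH 7.4. It was held at room temperature for 24 h, filtered, and quantified by LC/MS/MS.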

TG2 = biological target: T1, TG2 (Homo sapiens, UniProt P21980); assay: TG2 transamidase activity in protein lysates of treated SKOV3 cells; type: cell-based
T1 sequence (P21980 1-687): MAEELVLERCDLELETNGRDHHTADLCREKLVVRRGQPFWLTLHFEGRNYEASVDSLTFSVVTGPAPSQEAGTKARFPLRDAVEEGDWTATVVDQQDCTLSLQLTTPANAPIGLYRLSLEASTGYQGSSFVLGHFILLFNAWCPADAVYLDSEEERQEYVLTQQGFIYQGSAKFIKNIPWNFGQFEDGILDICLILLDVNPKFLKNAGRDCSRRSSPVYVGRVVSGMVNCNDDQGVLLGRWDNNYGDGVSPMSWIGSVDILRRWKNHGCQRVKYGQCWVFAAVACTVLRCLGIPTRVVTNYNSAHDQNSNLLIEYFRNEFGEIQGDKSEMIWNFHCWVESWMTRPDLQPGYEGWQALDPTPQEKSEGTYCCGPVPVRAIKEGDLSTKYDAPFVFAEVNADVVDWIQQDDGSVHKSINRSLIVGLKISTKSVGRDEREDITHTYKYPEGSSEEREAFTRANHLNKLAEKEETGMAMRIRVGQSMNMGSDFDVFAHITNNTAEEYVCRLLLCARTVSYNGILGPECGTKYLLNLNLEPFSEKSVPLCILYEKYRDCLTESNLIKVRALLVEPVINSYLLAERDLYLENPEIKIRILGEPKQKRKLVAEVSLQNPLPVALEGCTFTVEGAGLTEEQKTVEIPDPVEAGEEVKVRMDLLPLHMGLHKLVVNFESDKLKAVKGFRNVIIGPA
Outline: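 SKOV3 cells were treated with 10 μM test compound for 24 h, and lysates were assayed in a colorimetric transamidase kit. Controls were a reference TG2 inhibitor at 20 μM, VHL ligand at 10 μM, 50 mM EDTA, and lysates of TG2-knockdown or control-shRNA cells. Lysates were incubated with assay mixture for 30 min at 37 °C, then washed, including a 0.1 M NaOH wash. Detection used streptavidin-HRP (1:2000, 15 min, 37 °C), then HRP substrate for 5 min, stopped, and read at 450 nm.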

SMILES	Microsomal Stability Clint [1]	Microsomal Stability T1/2 [1]	PAMPA Permeability [2]	Equilibrium Solubility (Equilibrium solubility)	Kinetic Solubility (Kinetic solubility)	TG2 enzymatic (transamidase) activity (TG2; 20 μM)	TG2 enzymatic (transamidase) activity (TG2; 10 μM, 24 hours)
Cc1cc(N(C)C)nc(Nc2ccc(NC(=O)Cc3ccccc3)cc2)n1 [MT4]	46 µL/min/mg	15.2 min	2.60 10^−6 cm*s^−1	0.76 µM	54.96 µM	no effect on transamidating activity	–
Cc1ncsc1-c1ccc(CNC(=O)[C@@H]2C[C@@H](O)CN2C(=O)[C@@H](N)C(C)(C)C)cc1 [VHL ligand 1]	–	–	–	–	–	–	no effect on transamidating activity
